Test results reported in ChEMBL document CHEMBL4014342, “Subtly Modulating Glycogen Synthase Kinase 3 β: Allosteric Inhibitor Development and Their Potential for the Treatment of Chronic Diseases” (J Med Chem, 2017).
Active and inactive are the calls of the source. The rule behind the calls is not given here.

Experiments:
[1] = target: T1, Glycogen synthase kinase-3 beta (Homo sapiens, UniProt P49841); assay: Allosteric inhibition of human recombinant full length N-terminal GST-tagged GSK3beta expressed in fall armyworm Sf9 cells after 30 min in presence of ATP by kinase glo luminescent assay
Method in brief: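 Human recombinant GSK-3β (20 ng) with prephosphorylated peptide substrate, 50 μM in the 20 μL substrate mix, and ATP, 2 μM in that mix. Buffer: 50 mM HEPES pH 7.5, 1 mM EDTA, 1 mM EGTA, 15 mM Mg acetate; DMSO ≤1%. Incubated 30 min at 30 °C, then Kinase-Glo added and luminescence read after 10 min.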
Target sequence in this assay (P49841 whole entry): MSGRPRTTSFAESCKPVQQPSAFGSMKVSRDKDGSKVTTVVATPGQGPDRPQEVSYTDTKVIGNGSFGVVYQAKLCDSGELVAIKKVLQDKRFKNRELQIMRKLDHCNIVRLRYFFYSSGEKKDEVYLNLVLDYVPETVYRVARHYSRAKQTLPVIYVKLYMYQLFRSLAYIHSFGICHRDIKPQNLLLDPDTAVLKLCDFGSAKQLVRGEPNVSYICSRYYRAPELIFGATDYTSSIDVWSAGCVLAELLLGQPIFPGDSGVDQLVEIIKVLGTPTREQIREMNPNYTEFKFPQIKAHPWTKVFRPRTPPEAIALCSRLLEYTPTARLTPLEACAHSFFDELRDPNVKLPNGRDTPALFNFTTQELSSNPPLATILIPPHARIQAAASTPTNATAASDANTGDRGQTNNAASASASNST

[2] = target: T1, Glycogen synthase kinase-3 beta; assay: Allosteric inhibition of GSK3beta in human LN18 cells assessed as decrease in beta-catenin translocation from cytoplasm to nucleus at 10 uM after 72 hrs by DAPI-satining based confocal microscopic analysis; assay type: cell-based
Method in brief: (§1)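 LN18 glioblastoma cells (DMEM, 10% FBS, 2 mM glutamine) and SH-SY5Y neuroblastoma cells (DMEM, 10% FBS, 10 mM glutamine; 37 °C, 5% CO2) were grown on glass coverslips and exposed to compound at 10 μM for 72 h, with vehicle controls. Cells were fixed in 4% paraformaldehyde and permeabilized with Triton X-100. β-Catenin was stained with mouse anti-β-catenin and an Alexa-488 secondary, nuclei with DAPI, and localization imaged by confocal microscopy.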
Target sequence in this assay (P49841 whole entry, looked up): as the sequence (P49841 whole entry) above

[3] = target: T1, Glycogen synthase kinase-3 beta; assay: Allosteric inhibition of GSK3beta in human […] cells assessed as decrease in beta-catenin translocation from cytoplasm to nucleus at 10 uM after 72 hrs by DAPI-satining based confocal microscopic analysis; assay type: cell-based; method in brief: as §1
Target sequence in this assay (P49841 whole entry, looked up): as the sequence (P49841 whole entry) above

[4] = Cytotoxicity against motor neurons obtained from SMA patient derived iPSC assessed as cell death at >1.25 uM after 7 days; assay type: cell-based; conditions: human, motor neuron, 168 h
Method in brief: (§2)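 SMA type I/II patient iPSCs were differentiated into motor neurons over 15 days: LDN/SB431542, retinoic acid, BDNF, smoothened agonist, then DAPT/Ara-C. Cells were dissociated onto astrocyte-coated wells in Neurobasal with B27/N2 and BDNF, GDNF and CNTF, and treated 7 days with DMSO or increasing compound concentrations. After fixation, cells were immunostained for Islet1/MAP2 with Hoechst nuclear stain and imaged automatically. Survival is expressed as Islet1+ MN counts relative to DMSO wells, for each line.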

Motor neuron = assay: Increase in survival of motor neurons obtained from SMA patient derived iPSC after 7 days by Hoechst 33342-staining based fluorescence assay; assay type: functional, cell-based; conditions: Homo sapiens; method in brief: as §2
[5] = target: T1, Glycogen synthase kinase-3 beta; assay: Non-competitive allosteric inhibition of human recombinant full length N-terminal GST-tagged GSK3beta expressed in fall armyworm Sf9 cells at 2.5 to 5 uM using GS2 as substrate measured at constant substrate levels and varying ATP levels after 30 mins by ADP-Glo kinase Assay
Method in brief: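 Human recombinant GSK-3β kinetics with ATP varied from 1 to 50 μM, inhibitor at 2.5 or 5 μM, and GS-2 held constant, stated as 25 μM in the methods and 12.5 μM in the legend. Read by ADP-Glo and analyzed by double-reciprocal plots. Each point is the mean of two experiments, each run in duplicate.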
Target sequence in this assay (P49841 whole entry, looked up): as the sequence (P49841 whole entry) above

[6] = target: T1, Glycogen synthase kinase-3 beta; assay: Non-competitive allosteric inhibition of human recombinant full length N-terminal GST-tagged GSK3beta expressed in fall armyworm Sf9 cells at 2 to 5 uM using GS2 as substrate measured at varying substrate levels and constant ATP levels after 30 mins by Double-reciprocal plot analysis
Method in brief: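 Human recombinant GSK-3β kinetics with GS-2 substrate varied from 12.5 to 100 μM, ATP held at 1 μM, and inhibitor at 2 or 5 μM. Analyzed by Lineweaver–Burk double-reciprocal plots. Each point is the mean of two experiments, each run in duplicate.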
Target sequence in this assay (P49841 whole entry, looked up): as the sequence (P49841 whole entry) above

Myoblast [7] = assay: Induction of myoblast differentiation in CDM1 patient-derived human primary myoblasts after 4 days by bright field microscopic method; assay type: functional, cell-based
Myoblast [8] = assay: Induction of myoblast differentiation in CDM1 patient-derived human primary myoblasts assessed as increase in desmin expression after 4 days by Western blot analysis; assay type: functional, cell-based
Method in brief: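 CDM1 patient primary myoblasts, about 1,000 repeats and fewer than 15–20 passages, with control myoblasts. Grown in F10-based medium, then switched to fusion medium (DMEM, horse serum, insulin) changed daily. Compound in DMSO was added at different doses with fresh fusion medium each day. After 4 days, myotube RIPA extracts were probed by Western blot for desmin, with actin as control.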

In the case of Cn1c(=O)c(C(=O)NNCCC#N)c(O)c2ccccc21, the IC50 [1] is reported as > 20 µM.

For CCn1c(=O)c(C(=O)NNC(=O)CCc2ccc(O)cc2)c(O)c2ccccc21, the IC50 [1] was > 20 µM.

For CCCCCCCCCCCC(=O)NNC(=O)c1c(O)c2ccccc2n(CC=C(C)C)c1=O, the IC50 [1] was 7.78 µM.

With CCCCCCNC(=O)c1c(O)c2ccccc2n(C)c1=O the IC50 [1] was > 20 µM.

In the case of Cn1c(=O)c(C(=O)NNC(=O)CCc2c[nH]c3ccccc23)c(O)c2ccccc21, the IC50 [1] is reported as > 20 µM.

In the case of CCCCCCCC(=O)NNC(=O)c1c(O)c2ccccc2n(CC)c1=O, the IC50 [1] is reported as > 20 µM.

With Cn1c(=O)c(C(=O)NCC(=O)NCC(=O)OCc2ccccc2)c(O)c2ccccc21 the IC50 [1] was > 20 µM.

In the case of CCCCCCCCCCCC(=O)NNC(=O)c1c(O)c2ccccc2n(CC)c1=O, the inhibition [2] is reported as “Active”, the inhibition [3] is reported as “Active” and the Activity [4] is reported as “Non-Toxic”. For the same molecule, the Activity (Motor neuron) was “Dose-dependent effect”.

For Cn1c(=O)c(C(=O)NNC(=O)Cc2ccccc2)c(O)c2ccccc21, the IC50 [1] was > 20 µM.

For O=C1Cc2c([nH]c3ccc([N+](=O)[O-])cc23)-c2ccccc2N1 [ALSTERPAULLONE], the inhibition [2] was “inactive”, the inhibition [3] was “inactive” and the Activity [4] was “Toxic”.

With CCCCCCCCCCCC(=O)NNC(=O)c1c(O)c2cc(Br)ccc2n(CC)c1=O the inhibition [5] was “Active”, the inhibition [6] was “Active” and the inhibition [2] was “Active”. For the same molecule, the inhibition [3] was “Active”, the Activity (Myoblast [7]) was “Dose-dependent effect” and the Activity (Myoblast [8]) was “Active”. The Activity [4] was “Non-Toxic” and the Activity (Motor neuron) was “Dose-dependent effect”.

In the case of CCCCCCCC(=O)NNC(=O)c1c(O)nc2ccccc2c1O, the IC50 [1] is reported as > 20 µM.

For CCCCCCCCCCCC(=O)NNC(=O)c1c(O)c2ccccc2n(CC(C)C)c1=O, the IC50 [1] was > 20 µM.

With CC(=O)NNC(=O)c1c(O)c2ccccc2n(C)c1=O the IC50 [1] was > 20 µM.

In the case of CCn1c(=O)c(C(=O)NNC(=O)CCc2c[nH]c3ccccc23)c(O)c2ccccc21, the IC50 [1] is reported as > 20 µM.

In the case of CCCCCCCCCCCC(=O)NNC(=O)c1c(O)c2ccc(Cl)cc2n(CC)c1=O, the inhibition [5] is reported as “Active” and the inhibition [6] is reported as “Active”.

For Cn1cc(C2=C(c3ccc(Cl)cc3Cl)C(=O)NC2=O)c2ccccc21, the inhibition [2] was “inactive” and the inhibition [3] was “inactive”.

With CCCCCCCC(=O)NNC(=O)c1c(O)c2ccccc2n(CC=C(C)C)c1=O the IC50 [1] was 7.11 µM.

With Cn1c(=O)c(C(=O)NNC(=O)c2ccccc2)c(O)c2ccccc21 the IC50 [1] was > 20 µM.

With CCCCCCCC(=O)NNC(=O)c1c(O)c2cc(F)ccc2[nH]c1=O the IC50 [1] was > 20 µM.
